Test results as given in ChEMBL document CHEMBL4138271, “Crystal Structures and Human Leukemia Cell Apoptosis Inducible Activities of Parthenolide Analogues Isolated from Piptocoma rufescens” (J Nat Prod, 2018).
Calls of active or inactive are those of the source. The calls are words filed in the database; no cut-off is given here.

Columns and labels:
EOL1 [1] = experiment: Induction of apoptosis in human EOL-1 cells assessed as necrotic cells at 1.6 uM after 24 hrs by Annexin-V FITC/7-AAD staining based flow cytometric method (reference value: 0.032%); type: functional
MOLM-13 [2] = experiment: Induction of apoptosis in human MOLM13 cells assessed as late apoptotic cells at 0.81 uM after 24 hrs by Annexin-V FITC/7-AAD staining based flow cytometric method (reference value: 1.43%); type: functional
EOL1 [3] = experiment: Induction of apoptosis in human EOL-1 cells assessed as live cells at 0.81 uM after 24 hrs by Annexin-V FITC/7-AAD staining based flow cytometric method (reference value: 97.5%); type: functional
EOL1 [4] = experiment: Induction of apoptosis in human EOL-1 cells assessed as early apoptotic cells at 4 uM after 24 hrs by Annexin-V FITC/7-AAD staining based flow cytometric method (reference value: 1.94%); type: functional
MOLM-13 [5] = experiment: Induction of apoptosis in human MOLM13 cells assessed as early apoptotic cells at 4 uM after 24 hrs by Annexin-V FITC/7-AAD staining based flow cytometric method (reference value: 11.8%); type: functional
MOLM-13 [6] = experiment: Synergistic antileukemic activity against human MOLM13 cells assessed as concentration required for <= 75% cell survival after 72 hrs in presence of midostaurin by CellTiter 96 AQueous One solution cell proliferation assay; type: functional
EOL1 [7] = experiment: Induction of apoptosis in human EOL-1 cells assessed as caspase-3 activation at 10 uM after 72 hrs by immunoblotting analysis; type: functional, cell-based
In short: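 EOL-1 cells (RPMI 1640, 10% FBS, 37 °C, 5% CO2) exposed 72 h; compounds at 10 μM, PKC412 at 10 nM. Harvested, PBS-washed, lysed in hypertonic NP-40 buffer with protease/phosphatase inhibitors; SDS-PAGE, PVDF transfer, rabbit monoclonal cleaved caspase-3 (Asp175) antibody 12 h, secondary 1 h, chemiluminescent detection; β-actin loading control. Representative blots of three independent experiments.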

MOLM-13 [8] = experiment: Induction of apoptosis in human MOLM13 cells assessed as live cells at 0.81 uM after 24 hrs by Annexin-V FITC/7-AAD staining based flow cytometric method (reference value: 86.8%); type: functional
EOL1 [9] = experiment: Induction of apoptosis in human EOL-1 cells assessed as early apoptotic cells at 1.6 uM after 24 hrs by Annexin-V FITC/7-AAD staining based flow cytometric method (reference value: 1.94%); type: functional
MOLM-13 [10] = experiment: Induction of apoptosis in human MOLM13 cells assessed as necrotic cells at 4 uM after 24 hrs by Annexin-V FITC/7-AAD staining based flow cytometric method (reference value: 0%); type: functional
MOLM-13 [11] = experiment: Induction of apoptosis in human MOLM13 cells assessed as late apoptotic cells at 1.6 uM after 24 hrs by Annexin-V FITC/7-AAD staining based flow cytometric method (reference value: 1.43%); type: functional
EOL1 [12] = experiment: Induction of apoptosis in human EOL-1 cells assessed as late apoptotic cells at 0.81 uM after 24 hrs by Annexin-V FITC/7-AAD staining based flow cytometric method (reference value: 0.535%); type: functional
MOLM-13 [13] = experiment: Cytotoxicity against human MOLM13 cells after 72 hrs by MTS assay; type: functional, cell-based; conditions: MOLM-13, 72 h
MOLM-13 [14] = experiment: Induction of apoptosis in human MOLM13 cells assessed as live cells at 4 uM after 24 hrs by Annexin-V FITC/7-AAD staining based flow cytometric method (reference value: 86.8%); type: functional
MOLM-13 [15] = experiment: Induction of apoptosis in human MOLM13 cells assessed as necrotic cells at 0.81 uM after 24 hrs by Annexin-V FITC/7-AAD staining based flow cytometric method (reference value: 0%); type: functional
EOL1 [16] = experiment: Induction of apoptosis in human EOL-1 cells assessed as late apoptotic cells at 1.6 uM after 24 hrs by Annexin-V FITC/7-AAD staining based flow cytometric method (reference value: 0.535%); type: functional
MOLM-13 [17] = experiment: Induction of apoptosis in human MOLM13 cells assessed as live cells at 1.6 uM after 24 hrs by Annexin-V FITC/7-AAD staining based flow cytometric method (reference value: 86.8%); type: functional
MOLM-13 [18] = experiment: Induction of apoptosis in human MOLM13 cells assessed as necrotic cells at 1.6 uM after 24 hrs by Annexin-V FITC/7-AAD staining based flow cytometric method (reference value: 0%); type: functional
EOL1 [19] = experiment: Induction of apoptosis in human EOL-1 cells assessed as live cells at 4 uM after 24 hrs by Annexin-V FITC/7-AAD staining based flow cytometric method (reference value: 97.5%); type: functional
MOLM-13 [20] = experiment: Induction of apoptosis in human MOLM13 cells assessed as late apoptotic cells at 4 uM after 24 hrs by Annexin-V FITC/7-AAD staining based flow cytometric method (reference value: 1.43%); type: functional
EOL1 [21] = experiment: Induction of apoptosis in human EOL-1 cells assessed as necrotic cells at 4 uM after 24 hrs by Annexin-V FITC/7-AAD staining based flow cytometric method (reference value: 0.032%); type: functional
EOL1 [22] = experiment: Cytotoxicity against human EOL-1 cells after 72 hrs by MTS assay; type: functional, cell-based; conditions: EOL1, 72 h
EOL1 [23] = experiment: Induction of apoptosis in human EOL-1 cells assessed as early apoptotic cells at 0.81 uM after 24 hrs by Annexin-V FITC/7-AAD staining based flow cytometric method (reference value: 1.94%); type: functional
EOL1 [24] = experiment: Induction of apoptosis in human EOL-1 cells assessed as necrotic cells at 0.81 uM after 24 hrs by Annexin-V FITC/7-AAD staining based flow cytometric method (reference value: 0.032%); type: functional
MOLM-13 [25] = experiment: Induction of apoptosis in human MOLM13 cells assessed as caspase-3 activation at 10 uM after 72 hrs by immunoblotting analysis; type: functional, cell-based
In short: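 MOLM-13 cells treated 72 h with test compounds at 10 μM or PKC412 at 10 nM. Cells washed in ice-cold PBS, lysed at 10^8 cells/mL in NP-40 hypertonic buffer (pH 7.5) with protease/phosphatase inhibitors, then run on SDS-PAGE and PVDF. Blots probed 12 h with rabbit monoclonal cleaved caspase-3 (Asp175), β-actin as loading control. Representative of three independent experiments.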

EOL1 [26] = experiment: Induction of apoptosis in human EOL-1 cells assessed as live cells at 1.6 uM after 24 hrs by Annexin-V FITC/7-AAD staining based flow cytometric method (reference value: 97.5%); type: functional
MOLM-13 [27] = experiment: Induction of apoptosis in human MOLM13 cells assessed as early apoptotic cells at 0.81 uM after 24 hrs by Annexin-V FITC/7-AAD staining based flow cytometric method (reference value: 11.8%); type: functional
EOL1 [28] = experiment: Synergistic antileukemic activity against human EOL-1 cells assessed as concentration required for <= 75% cell survival after 72 hrs in presence of midostaurin by CellTiter 96 AQueous One solution cell proliferation assay; type: functional
EOL1 [29] = experiment: Induction of apoptosis in human EOL-1 cells assessed as late apoptotic cells at 4 uM after 24 hrs by Annexin-V FITC/7-AAD staining based flow cytometric method (reference value: 0.535%); type: functional
MOLM-13 [30] = experiment: Induction of apoptosis in human MOLM13 cells assessed as early apoptotic cells at 1.6 uM after 24 hrs by Annexin-V FITC/7-AAD staining based flow cytometric method (reference value: 11.8%); type: functional

For `C=C1C(=O)O[C@@H]2C3O[C@]3(C)CC/C=C(\C)CC[C@@H]12` (stereo not given in full), the Activity (EOL1 [1]) was 0.043%, the Activity (MOLM-13 [2]) was 1.14% and the Activity (EOL1 [3]) was 98.1%. It also gave an Activity (EOL1 [4]) of 2.13%, an Activity (MOLM-13 [5]) of 6.43% and an Activity (MOLM-13 [6]) of 3.2 µM. For the same compound, the Activity (EOL1 [7]) was “Active”, the Activity (MOLM-13 [8]) was 90.6% and the Activity (EOL1 [9]) was 2.43%. The Activity (MOLM-13 [10]) was 0.181%, the Activity (MOLM-13 [11]) was 1.23% and the Activity (EOL1 [12]) was 0.329%. For the same compound, the IC50 (MOLM-13 [13]) was 10 µM, the Activity (MOLM-13 [14]) was 92.4% and the Activity (MOLM-13 [15]) was 0.033%. It also gave an Activity (EOL1 [16]) of 0.361%, an Activity (MOLM-13 [17]) of 94.3% and an Activity (MOLM-13 [18]) of 0.044%. For the same compound, the Activity (EOL1 [19]) was 97%, the Activity (MOLM-13 [20]) was 1.02% and the Activity (EOL1 [21]) was 0.118%. The IC50 (EOL1 [22]) was 7.5 µM, the Activity (EOL1 [23]) was 1.56% and the Activity (EOL1 [24]) was 0.011%. The Activity (MOLM-13 [25]) was “Active”, the Activity (EOL1 [26]) was 97.2% and the Activity (MOLM-13 [27]) was 8.23%. For the same compound, the Activity (EOL1 [28]) was 3.2 µM, the Activity (EOL1 [29]) was 0.697% and the Activity (MOLM-13 [30]) was 4.46%.
